1 compound from ChEMBL document CHEMBL4819034, “Tricyclic-Carbocyclic RORγt Inverse Agonists-Discovery of BMS-986313” (J Med Chem, 2021) can be followed below.

pEC50, pIC50: −log10 of the molar value. Where only a bound is given, the exact number is not on record here.

Series [1] can be described thus: Cmax in rat at 4 mg/kg, po. It counts as ADME, organism-based. Further details: route oral, dose 4 mg/kg. The conditions noted are these: in vivo. The procedure, abridged:
(§1)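 Single-dose PK, IV and PO. Doses: mouse and rat 2 mg/kg IV / 4 mg/kg PO; dog and cyno 1 mg/kg IV, with 1 or 2 mg/kg PO.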

Series [2] addresses T1, Nuclear receptor subfamily 1 group I member 2 (Homo sapiens, UniProt O75469).
T1 sequence (O75469 whole entry): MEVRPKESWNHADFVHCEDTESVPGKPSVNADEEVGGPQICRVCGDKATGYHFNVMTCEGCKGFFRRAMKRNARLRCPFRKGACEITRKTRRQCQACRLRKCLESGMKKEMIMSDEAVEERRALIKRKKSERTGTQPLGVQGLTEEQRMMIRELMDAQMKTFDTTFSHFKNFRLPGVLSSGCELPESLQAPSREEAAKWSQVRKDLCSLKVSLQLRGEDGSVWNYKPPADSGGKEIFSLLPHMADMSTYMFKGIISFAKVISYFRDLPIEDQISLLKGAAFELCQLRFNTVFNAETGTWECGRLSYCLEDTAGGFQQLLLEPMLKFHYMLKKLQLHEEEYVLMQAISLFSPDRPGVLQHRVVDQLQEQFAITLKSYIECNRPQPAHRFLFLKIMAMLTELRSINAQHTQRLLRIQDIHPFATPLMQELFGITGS
The series is described as follows: Inverse agonist activity at PXR (unknown origin).

The nature of series [3]: Oral bioavailability in rat at 4 mg/kg. Format: ADME, organism-based. The conditions noted are these: in vivo. The procedure, abridged:
as §1

The next series deals with Cytochrome P450 2C19 (Homo sapiens, UniProt P33261). As to the kind of experiment: Inhibition of CYP2C19 (unknown origin). It counts as ADME.
Series [4] concerns Mus musculus. As to the kind of experiment: Protection against imiquimod-induced C57BL/6 mouse model of psoriasis assessed as reduction in IL-17F mRNA levels at 10 mg/kg, po BID for 7 days by RT-PCR analysis relative to control. The conditions noted are these: time 7 day. Further details: scale not given: the % may be the effect or the level left. It counts as functional.
The nature of series [5]: Clearance in rat at 2 mg/kg, iv. Format: ADME, organism-based. The note with it: in vivo. In outline: as §1
Series [6] can be described thus: Volume of distribution at steady state in rat at 2 mg/kg, iv. The conditions noted are these: in vivo, read-out: Vdss. Format: ADME, organism-based. In outline: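 Single intravenous dose: mouse and rat 2 mg/kg, dog and cynomolgus 1 mg/kg. Steady-state volume of distribution was derived from the IV arm. Values are means from three or more animals.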
Series [7] in a line: Clearance in dog at 1 mg/kg, iv. Format: ADME, organism-based, Canis lupus familiaris. The note with it: in vivo. In outline:
as §1

For another series, the target named is Cytochrome P450 3A4 (Homo sapiens, UniProt P08684). The series is described as follows: Inhibition of CYP3A4 (unknown origin). It counts as ADME.
Series [8] relates to Mus musculus. As to the kind of experiment: Protection against imiquimod-induced C57BL/6 mouse model of psoriasis assessed as inhibition of skin thickening at 5 mg/kg, po BID for 7 days and measured every day for 8 days relative to control. It counts as functional. The note with it: C57BL/6, po, 168 h, time 7 day.
The next series deals with Cytochrome P450 2C9 (Homo sapiens, UniProt P11712). The series is described as follows: Inhibition of CYP2C9 (unknown origin). It counts as ADME.
For another series, the target named is T2, Cytochrome P450 2C8 (Homo sapiens, UniProt P10632).
T2 sequence (P10632 whole entry): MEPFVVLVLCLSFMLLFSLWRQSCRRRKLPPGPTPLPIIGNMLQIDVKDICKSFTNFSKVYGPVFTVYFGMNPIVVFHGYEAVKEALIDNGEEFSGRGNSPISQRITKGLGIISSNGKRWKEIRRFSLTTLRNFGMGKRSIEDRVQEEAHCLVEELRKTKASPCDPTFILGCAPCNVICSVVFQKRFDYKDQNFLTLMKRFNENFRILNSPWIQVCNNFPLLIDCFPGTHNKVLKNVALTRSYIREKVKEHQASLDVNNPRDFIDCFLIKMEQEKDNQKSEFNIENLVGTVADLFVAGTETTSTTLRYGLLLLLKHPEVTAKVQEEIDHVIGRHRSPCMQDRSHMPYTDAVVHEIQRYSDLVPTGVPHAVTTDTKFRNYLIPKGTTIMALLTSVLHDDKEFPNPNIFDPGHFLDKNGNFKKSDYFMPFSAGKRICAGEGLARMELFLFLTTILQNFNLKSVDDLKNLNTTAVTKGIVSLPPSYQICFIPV
As to the kind of experiment: Inhibition of CYP2C8 (unknown origin). It counts as ADME.

Series [9] is described as follows: AUC (0 to 24 hrs) in mouse at 4 mg/kg, po. Format: ADME, organism-based. The conditions noted are these: in vivo. More on the design: time < 24 hr, route oral, dose 4 mg/kg.
Series [10] deals with Mus musculus. As to the kind of experiment: Protection against imiquimod-induced C57BL/6 mouse model of psoriasis assessed as reduction in IL-17A mRNA levels at 10 mg/kg, po BID for 7 days by RT-PCR analysis relative to control. Format: functional. The note with it: time 7 day. More on the design: scale not given: the % may be the effect or the level left.
The target of another series is T3, Cytochrome P450 1A2 (Homo sapiens, UniProt P05177).
T3 sequence (P05177 whole entry): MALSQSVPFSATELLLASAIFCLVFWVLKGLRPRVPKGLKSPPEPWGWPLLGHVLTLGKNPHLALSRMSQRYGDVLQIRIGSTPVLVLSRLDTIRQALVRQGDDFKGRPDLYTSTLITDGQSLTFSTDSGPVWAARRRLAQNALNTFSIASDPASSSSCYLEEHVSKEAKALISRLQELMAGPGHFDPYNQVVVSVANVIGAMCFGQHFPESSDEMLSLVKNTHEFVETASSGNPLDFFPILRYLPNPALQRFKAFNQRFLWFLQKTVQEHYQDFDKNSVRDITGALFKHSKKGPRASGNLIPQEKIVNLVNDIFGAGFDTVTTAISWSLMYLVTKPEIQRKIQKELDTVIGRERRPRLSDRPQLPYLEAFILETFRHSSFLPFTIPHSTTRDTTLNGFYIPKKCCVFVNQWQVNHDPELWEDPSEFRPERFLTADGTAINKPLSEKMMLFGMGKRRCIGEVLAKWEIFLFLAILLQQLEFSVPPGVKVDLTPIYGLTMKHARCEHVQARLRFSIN
As to the kind of experiment: Inhibition of CYP1A2 (unknown origin). Format: ADME.

Series [11] can be described thus: AUC (0 to 24 hrs) in dog at 2 mg/kg, po. It counts as ADME, organism-based, Canis lupus familiaris. Further details: time < 24 hr, route oral, dose 2 mg/kg. The note with it: in vivo.
Series [12] concerns Mus musculus. As to the kind of experiment: Protection against recombinant human IL23-induced acanthosis C57BL/6 mouse model assessed as reduction in IL-17F mRNA levels at 6 mg/kg, po BID BID for 10 days by qRT-PCR analysis relative to control. It counts as functional. More on the design: scale not given: the % may be the effect or the level left. The conditions noted are these: time 10 day. The procedure, abridged:
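In the IL-23 ear-injection model in C57BL/6 mice with BID oral dosing, ear tissue was collected from all animals at study end on day 10. IL-17A and IL-17F mRNA expression was quantified by qPCR and compared with the placebo arm.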
In general terms: Real-time PCR tracks product formation cycle by cycle.

Series [13] is described as follows: Cmax in dog at 2 mg/kg, po. More on the design: route oral, dose 2 mg/kg. Format: ADME, organism-based, Canis lupus familiaris. The conditions noted are these: in vivo. The procedure, abridged:
as §1

The subject of series [14] is Mus musculus. The series is described as follows: Protection against recombinant human IL23-induced acanthosis C57BL/6 mouse model assessed as inhibition of ear thickening at 3 mg/kg, po BID for 10 days and measured every other day relative to control. The note with it: C57BL/6, po, 240 h, time 10 day. Format: functional. The procedure, abridged: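 IL-23 ear-injection acanthosis model in C57BL/6 mice with BID oral dosing. Ear thickness % change was recorded every other day, before each next injection, from a day 0 baseline. Inhibition of ear thickening was calculated against the placebo arm from the area under the curve over the study duration.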

Series [15] in a line: Protein binding in mouse assessed as unbound fraction. It counts as ADME.
Series [16] concerns Mus musculus. As to the kind of experiment: Protection against imiquimod-induced C57BL/6 mouse model of psoriasis assessed as reduction in IL-17A mRNA levels at 5 mg/kg, po BID for 7 days by RT-PCR analysis relative to control. Format: functional. More on the design: scale not given: the % may be the effect or the level left. The note with it: time 7 day.

Chain of Cytochrome P450 3A4 (P08684 whole entry): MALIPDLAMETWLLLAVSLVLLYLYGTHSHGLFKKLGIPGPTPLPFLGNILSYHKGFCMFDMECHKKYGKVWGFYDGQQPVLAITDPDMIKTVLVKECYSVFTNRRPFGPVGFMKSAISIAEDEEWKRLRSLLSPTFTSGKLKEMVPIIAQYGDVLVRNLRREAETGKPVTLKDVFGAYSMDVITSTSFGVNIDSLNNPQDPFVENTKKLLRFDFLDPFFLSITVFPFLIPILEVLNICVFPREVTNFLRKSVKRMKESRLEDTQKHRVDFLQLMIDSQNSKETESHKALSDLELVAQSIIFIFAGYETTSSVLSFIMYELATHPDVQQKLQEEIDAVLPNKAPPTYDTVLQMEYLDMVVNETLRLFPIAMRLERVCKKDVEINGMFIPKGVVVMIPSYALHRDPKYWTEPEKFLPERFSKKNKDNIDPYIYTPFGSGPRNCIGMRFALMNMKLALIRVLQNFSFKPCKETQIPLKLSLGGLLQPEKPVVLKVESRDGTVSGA
Chain of Cytochrome P450 2C9 (P11712 whole entry): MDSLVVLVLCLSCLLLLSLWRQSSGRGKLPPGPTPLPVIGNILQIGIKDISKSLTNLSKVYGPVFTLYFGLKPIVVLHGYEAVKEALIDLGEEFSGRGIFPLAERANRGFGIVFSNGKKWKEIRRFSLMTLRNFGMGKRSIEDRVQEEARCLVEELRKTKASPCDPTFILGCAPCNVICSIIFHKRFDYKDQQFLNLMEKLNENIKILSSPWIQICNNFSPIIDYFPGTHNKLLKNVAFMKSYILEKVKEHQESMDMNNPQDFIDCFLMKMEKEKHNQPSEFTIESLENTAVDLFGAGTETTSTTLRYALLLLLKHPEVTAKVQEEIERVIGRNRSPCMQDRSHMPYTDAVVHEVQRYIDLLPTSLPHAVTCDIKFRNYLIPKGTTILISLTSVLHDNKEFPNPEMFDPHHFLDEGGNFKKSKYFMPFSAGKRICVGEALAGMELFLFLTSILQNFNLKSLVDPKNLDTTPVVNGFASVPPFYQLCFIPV
Chain of Cytochrome P450 2C19 (P33261 whole entry): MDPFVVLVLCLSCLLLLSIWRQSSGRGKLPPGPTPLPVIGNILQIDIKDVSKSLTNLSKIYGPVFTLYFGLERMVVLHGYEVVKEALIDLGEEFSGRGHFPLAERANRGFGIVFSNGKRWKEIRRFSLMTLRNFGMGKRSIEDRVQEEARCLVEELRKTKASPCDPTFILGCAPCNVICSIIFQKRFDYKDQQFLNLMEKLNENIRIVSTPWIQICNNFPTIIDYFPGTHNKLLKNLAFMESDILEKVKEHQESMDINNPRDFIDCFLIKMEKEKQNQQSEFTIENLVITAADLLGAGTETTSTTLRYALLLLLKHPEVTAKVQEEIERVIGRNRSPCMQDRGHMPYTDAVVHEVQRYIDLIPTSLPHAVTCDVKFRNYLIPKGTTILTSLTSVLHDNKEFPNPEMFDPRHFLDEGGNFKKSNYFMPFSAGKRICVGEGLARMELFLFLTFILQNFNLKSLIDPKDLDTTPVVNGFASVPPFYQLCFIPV

One may read the Cmax as the maximum level reached in the sampled fluid or tissue. For orientation: pEC50 means the EC50 on a negative log10 scale, so that one unit is a factor of ten. As usually defined, the bioavailability is dose-corrected exposure relative to a reference, in per cent. The term pIC50 denotes the IC50 on a negative log10 scale, so that one unit is a factor of ten. As usually defined, the clearance is a measure of how efficiently the substance is removed, as volume per time. By inhibition in vivo is commonly meant how much of the control response was suppressed. For orientation: AUC(0-t) means the area under the concentration-time curve up to a stated or last time point. Broadly, the fraction unbound is free concentration divided by total concentration. Turning to `CC(C)(O)C(=O)N[C@@H]1CC[C@@]2(S(=O)(=O)c3ccc(F)cc3)c3ccc(C(F)(C(F)(F)F)C(F)(F)F)cc3CC[C@@H]12`, the Cmax was determined as 1000 nM in [1] and 1300 nM in series [13]. Further, the pEC50 in [2] was below 5.30. The bioavailability in [3] came to 65%. Further, the pIC50 against Cytochrome P450 2C19 was 4.72; on Cytochrome P450 3A4, 4.96; against Cytochrome P450 2C9 it was 4.92; on Cytochrome P450 2C8, 4.92; on Cytochrome P450 1A2, 4.70. For the same compound, the Activity stood at 89.7% in the series with Mus musculus [4], 76.7% in the series on Mus musculus [10], 87.3% with Mus musculus [12] and 75.9% in the series with Mus musculus [16]. Moreover, the results for the clearance in [5] and in series [7] were 4.2 mL/min/kg and 0.8 mL/min/kg, respectively. Besides, the Vd in [6] is 2.9 L/kg. In addition, in the series with Mus musculus [8], the inhibition in vivo at 5 mg/kg stood at 13.7%. The values for the AUC(0-t) at 24 h in [9] and in series [11] were 33.2 µM·h and 59.8 µM·h, respectively. The inhibition in vivo at 3 mg/kg in the series on Mus musculus [14] was found to be 42.3%. In addition, the fraction unbound in series [15] is 0.006.
